According to ChEMBL document CHEMBL5303300, “EUbOPEN Chemogenomics Library - Multiplex” (2023):
Several values for one entry are separate records, joined by “and”; a condition that tells them apart may be missing. Equal values may be shown once.

Experiments:
Format in all cases: toxicity, cell-based
[1] = test system: U2OS; test: Multiplex assay against U2OS; conditions: human, 10 µM, compound concentration 10 uM, number of replicates 2
How it was run: (§1)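 Compound was added to live cells that had been stained at seeding with Hoechst33342, BioTracker Green Microtubule Cytoskeleton Dye, MitoTracker Red and Annexin V Alexa Fluor 680, and imaging followed on a CQ1 microscope at 37°C and 5% CO2. CellPathfinder machine-learning gating divided cells into Hoechst high-intensity objects or normal cells, normal cells into healthy, pyknosed or fragmented nuclei, and pyknosed cells into mitotic or apoptotic. Tubulin, mitochondrial-mass and membrane-permeability phenotypes are per cents of healthy-nucleus cells.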

[2] = test system: Fibroblast; test: Multiplex assay against human fibroblast; conditions: 10 µM, compound concentration 10 uM, number of replicates 2; how it was run: as §1
[3] = test system: HEK-293T; test: Multiplex assay against HEK293T; conditions: human, 10 µM, compound concentration 10 uM, number of replicates 2; how it was run: as §1

Question: For CNC(=O)c1nn(C)c2c1C(C)(C)Cc1cnc(Nc3ccc(N4CCN(C)CC4)cc3)nc1-2 [MILCICLIB], which “Population Apoptotic (%)” value ([1]; 12 h) is on record?
Answer: 66% and 80% and 69% and 62%

Question: And the “Population Healthy Nuclei (%)” value ([1]; 12 h)?
Answer: 67% [middle of 4 runs]

Question: What about the “Population Hoechst High Intensity Objects (%)” value ([1]; 12 h) of the same compound?
Answer: 0%

Question: What about the “Population Mitochondria Different-Phenotype (%)” value ([1]; 12 h) of the same compound?
Answer: 50% and 57% and 45% and 40%

Question: And the “Population Mitotic Cells (%)” value ([1]; 12 h)?
Answer: 33% and 19% and 30% and 37%

Question: And the “Population Normal (%)” value ([1]; 12 h)?
Answer: 100% and 99%

Question: What about the “Population Pyknosed Nuclei (%)” value ([1]; 12 h) of the same compound?
Answer: 39% [middle of 4 runs]

Question: What about the “Population Tubulin-Different-Phenotype (%)” value ([1]; 12 h) of the same compound?
Answer: 85% and 92% and 76% and 74%

Question: What about the “Population Apoptotic (%)” value ([1]; 24 h) of the same compound?
Answer: 85% and 89% and 80%

Question: What about the “Population Healthy Nuclei (%)” value ([1]; 24 h) of the same compound?
Answer: 50% [middle of 4 runs]

Question: And the “Population Hoechst High Intensity Objects (%)” value ([1]; 24 h)?
Answer: 0%

Question: And the “Population Mitochondria Different-Phenotype (%)” value ([1]; 24 h)?
Answer: 78% and 64% and 65% and 59%

Question: What about the “Population Mitotic Cells (%)” value ([1]; 24 h) of the same compound?
Answer: 14% and 10% and 19%

Question: What about the “Population Normal (%)” value ([1]; 24 h) of the same compound?
Answer: 100% and 99%

Question: And the “Population Pyknosed Nuclei (%)” value ([1]; 24 h)?
Answer: 57% and 43% and 45% and 36%

Question: And the “Population Tubulin-Different-Phenotype (%)” value ([1]; 24 h)?
Answer: 78% and 92% and 77% and 69%

Question: What about the “Population Apoptotic (%)” value ([1]; 48 h) of the same compound?
Answer: 93% and 84% and 92% and 89%

Question: What about the “Population Healthy Nuclei (%)” value ([1]; 48 h) of the same compound?
Answer: 26% [middle of 4 runs]

Question: What about the “Population Hoechst High Intensity Objects (%)” value ([1]; 48 h) of the same compound?
Answer: 0% and 1%

Question: What about the “Population Membrane Permeable-Phenotype (%)” value ([1]; 48 h) of the same compound?
Answer: 28% and 36% and 26%

Question: And the “Population Mitochondria Different-Phenotype (%)” value ([1]; 48 h)?
Answer: 100% and 54% and 69%

Question: And the “Population Mitotic Cells (%)” value ([1]; 48 h)?
Answer: 6% and 15% and 7% and 10%

Question: What about the “Population Normal (%)” value ([1]; 48 h) of the same compound?
Answer: 100% and 98%

Question: What about the “Population Pyknosed Nuclei (%)” value ([1]; 48 h) of the same compound?
Answer: 76% and 42% and 68% and 57%

Question: And the “Population Tubulin-Different-Phenotype (%)” value ([1]; 48 h)?
Answer: 71% and 81% and 77%

Question: And the “Population Apoptotic (%)” value ([2]; 12 h)?
Answer: 44% and 41% and 38% and 43%

Question: And the “Population Fragmented Nuclei (%)” value ([2]; 12 h)?
Answer: 8% and 14% and 10% and 12%

Question: And the “Population Healthy Nuclei (%)” value ([2]; 12 h)?
Answer: 78% and 69% and 75% and 76%

Question: What about the “Population Hoechst High Intensity Objects (%)” value ([2]; 12 h) of the same compound?
Answer: 0%

Question: And the “Population Membrane Permeable-Phenotype (%)” value ([2]; 12 h)?
Answer: 10% and 5% and 9% and 11%

Question: What about the “Population Mitochondria Different-Phenotype (%)” value ([2]; 12 h) of the same compound?
Answer: 6% and 10% and 4%

Question: And the “Population Mitotic Cells (%)” value ([2]; 12 h)?
Answer: 56% and 58% and 61%

Question: What about the “Population Normal (%)” value ([2]; 12 h) of the same compound?
Answer: 99% and 100%

Question: And the “Population Pyknosed Nuclei (%)” value ([2]; 12 h)?
Answer: 12% and 16% and 13% and 10%

Question: And the “Population Tubulin-Different-Phenotype (%)” value ([2]; 12 h)?
Answer: 77% and 75% and 67% and 55%

Question: And the “Total Cell Count” value ([2]; 12 h)?
Answer: 202 and 150 and 248 and 210

Question: And the “Population Apoptotic (%)” value ([2]; 24 h)?
Answer: 50% and 39% and 52%

Question: And the “Population Fragmented Nuclei (%)” value ([2]; 24 h)?
Answer: 18% and 13% and 19%

Question: And the “Population Healthy Nuclei (%)” value ([2]; 24 h)?
Answer: 71% and 74% and 70% and 73%

Question: What about the “Population Hoechst High Intensity Objects (%)” value ([2]; 24 h) of the same compound?
Answer: 0%

Question: And the “Population Membrane Permeable-Phenotype (%)” value ([2]; 24 h)?
Answer: 6% and 0% and 4% and 3%

Question: And the “Population Mitochondria Different-Phenotype (%)” value ([2]; 24 h)?
Answer: 7% and 9% and 11% and 6%

Question: What about the “Population Mitotic Cells (%)” value ([2]; 24 h) of the same compound?
Answer: 50% and 60% and 47%

Question: And the “Population Normal (%)” value ([2]; 24 h)?
Answer: 99% and 100%

Question: And the “Population Pyknosed Nuclei (%)” value ([2]; 24 h)?
Answer: 9% and 12% and 7%

Question: And the “Population Tubulin-Different-Phenotype (%)” value ([2]; 24 h)?
Answer: 75% and 71% and 65% and 55%

Question: And the “Total Cell Count” value ([2]; 24 h)?
Answer: 250 and 149 and 287 and 240

Question: And the “Population Apoptotic (%)” value ([2]; 48 h)?
Answer: 60% and 63% and 72% and 73%

Question: And the “Population Fragmented Nuclei (%)” value ([2]; 48 h)?
Answer: 16% and 21% and 20% and 22%

Question: What about the “Population Healthy Nuclei (%)” value ([2]; 48 h) of the same compound?
Answer: 71% and 58% and 67% and 63%

Question: And the “Population Hoechst High Intensity Objects (%)” value ([2]; 48 h)?
Answer: 0%

Question: And the “Population Membrane Permeable-Phenotype (%)” value ([2]; 48 h)?
Answer: 7% and 6% and 3% and 2%

Question: What about the “Population Mitochondria Different-Phenotype (%)” value ([2]; 48 h) of the same compound?
Answer: 11% and 9% and 13% and 6%

Question: What about the “Population Mitotic Cells (%)” value ([2]; 48 h) of the same compound?
Answer: 40% and 36% and 27% and 26%

Question: And the “Population Normal (%)” value ([2]; 48 h)?
Answer: 100%

Question: What about the “Population Pyknosed Nuclei (%)” value ([2]; 48 h) of the same compound?
Answer: 12% and 20% and 13%

Question: And the “Population Tubulin-Different-Phenotype (%)” value ([2]; 48 h)?
Answer: 66% and 57% and 56% and 48%

Question: And the “Total Cell Count” value ([2]; 48 h)?
Answer: 241 and 162 and 294 and 249

Question: And the “Population Apoptotic (%)” value ([3]; 12 h)?
Answer: 71% and 63% and 94% and 80%

Question: And the “Population Fragmented Nuclei (%)” value ([3]; 12 h)?
Answer: 2% and 5% and 0%

Question: What about the “Population Healthy Nuclei (%)” value ([3]; 12 h) of the same compound?
Answer: 86% and 83% and 89% and 90%

Question: And the “Population Hoechst High Intensity Objects (%)” value ([3]; 12 h)?
Answer: 16% and 14% and 15% and 12%

Question: What about the “Population Membrane Permeable-Phenotype (%)” value ([3]; 12 h) of the same compound?
Answer: 3% and 1% and 0% and 2%

Question: And the “Population Mitochondria Different-Phenotype (%)” value ([3]; 12 h)?
Answer: 81% and 80% and 79% and 71%

Question: And the “Population Normal (%)” value ([3]; 12 h)?
Answer: 83% and 85% and 84% and 87%

Question: And the “Population Pyknosed Nuclei (%)” value ([3]; 12 h)?
Answer: 10% and 7% and 8%

Question: And the “Population Tubulin-Different-Phenotype (%)” value ([3]; 12 h)?
Answer: 94% and 95% and 91%

Question: What about the “Total Cell Count” value ([3]; 12 h) of the same compound?
Answer: 247 and 254 and 304 and 272

Question: What about the “Population Apoptotic (%)” value ([3]; 24 h) of the same compound?
Answer: 73% and 83% and 95% and 70%

Question: What about the “Population Fragmented Nuclei (%)” value ([3]; 24 h) of the same compound?
Answer: 3% and 4% and 1%

Question: And the “Population Healthy Nuclei (%)” value ([3]; 24 h)?
Answer: 91% and 89% and 88% and 93%

Question: What about the “Population Hoechst High Intensity Objects (%)” value ([3]; 24 h) of the same compound?
Answer: 16% and 15% and 14%

Question: And the “Population Membrane Permeable-Phenotype (%)” value ([3]; 24 h)?
Answer: 2% and 0% and 1%

Question: What about the “Population Mitochondria Different-Phenotype (%)” value ([3]; 24 h) of the same compound?
Answer: 86% and 85% and 82% and 78%

Question: What about the “Population Normal (%)” value ([3]; 24 h) of the same compound?
Answer: 83% and 84% and 85%

Question: And the “Population Pyknosed Nuclei (%)” value ([3]; 24 h)?
Answer: 5% and 6%

Question: And the “Population Tubulin-Different-Phenotype (%)” value ([3]; 24 h)?
Answer: 93% and 92% and 90%

Question: What about the “Total Cell Count” value ([3]; 24 h) of the same compound?
Answer: 355 and 365 and 395

Question: What about the “Population Apoptotic (%)” value ([3]; 48 h) of the same compound?
Answer: 82% and 77% and 88% and 76%

Question: And the “Population Fragmented Nuclei (%)” value ([3]; 48 h)?
Answer: 3% and 1%

Question: And the “Population Healthy Nuclei (%)” value ([3]; 48 h)?
Answer: 90% and 88% and 93%

Question: And the “Population Hoechst High Intensity Objects (%)” value ([3]; 48 h)?
Answer: 19% and 16% and 11% and 14%

Question: What about the “Population Membrane Permeable-Phenotype (%)” value ([3]; 48 h) of the same compound?
Answer: 2% and 1% and 0%

Question: And the “Population Mitochondria Different-Phenotype (%)” value ([3]; 48 h)?
Answer: 91% and 90% and 94% and 89%

Question: And the “Population Mitotic Cells (%)” value ([3]; 48 h)?
Answer: 17% and 22% and 12% and 23%

Question: What about the “Population Normal (%)” value ([3]; 48 h) of the same compound?
Answer: 80% and 83% and 88% and 85%

Question: And the “Population Pyknosed Nuclei (%)” value ([3]; 48 h)?
Answer: 5% and 8% and 6% and 4%

Question: What about the “Population Tubulin-Different-Phenotype (%)” value ([3]; 48 h) of the same compound?
Answer: 93% and 89% and 88%

Question: What about the “Total Cell Count” value ([3]; 48 h) of the same compound?
Answer: 395 and 386 and 413 and 401
